Experimental data of several laboratories.
Protocols differ between the studies behind these lines.
Target: Serine/threonine-protein kinase Nek6 (NEK6, Homo sapiens, UniProt Q9HC98)
Observed: enzyme activity
Mode: inhibitor

SMILES | technique | concentration | remaining activity
Cc1[nH]c(/C=C2\C(=O)Nc3ccc(F)cc32)c(C)c1C(=O)N[C@H]1CCN(C(=O)N(C)C)C1 |  | 1 µM | 126%
CCCOc1ccc(OC)c(F)c1C(=O)c1ccc(C(=O)N[C@@H]2CNC[C@H]2NC(=O)c2ccc3[nH]ncc3c2)cc1 |  | 10 µM | 96%
Cc1ccc(Nc2nccc(N(C)c3ccc4c(C)n(C)nc4c3)n2)cc1S(N)(=O)=O |  | 0.5 µM | 96.1%
CCN(CC)CCNC(=O)c1c(C)[nH]c(/C=C2\C(=O)Nc3ccc(F)cc32)c1C |  | 0.1 µM | 99%
Cn1c(=O)n(-c2ccc(C(C)(C)C#N)cc2)c2c3cc(-c4cnc5ccccc5c4)ccc3ncc21 |  | 10 µM | 95%
O=C(Nc1cnn(-c2csc(C(=O)NC3COC3)c2)c1)Nc1ccccc1Cl |  | 5 µM | 99.6%
Nc1nc(Nc2ccccc2)sc1C(=O)c1c(F)cccc1F |  | 10 µM | 97%
COc1cc(Nc2cnc(C#N)c(O[C@H](C)CN(C)C)n2)ncc1-c1cnn(C)c1 | radiometric | 10 µM | 96%
CC(C)(C)c1nc(-c2cccc(NS(=O)(=O)c3c(F)cccc3F)c2F)c(-c2ccnc(N)n2)s1 | radiometric | 1 µM | 99%
CC(C)(C)C(=O)c1sc(NC2CCCCC2)nc1N |  | 10 µM | 100%
Cc1ccc(C(=O)Nc2ccc(CN3CCN(C)CC3)c(C(F)(F)F)c2)cc1C#Cc1cnc2cccnn12 |  | 23.5 nM | 100%
Cc1cnc(NC2CCOCC2)nc1-n1cnc(C(=O)NC(CN)c2cc(F)cc(Cl)c2)c1 (stereo not drawn) | radiometric | 1 µM | 55%
